Results: ChEMBL document CHEMBL1255352, “Polyclonal population structure of Streptococcus pneumoniae isolates in Spain carrying mef and mef plus erm(B)” (2008)
≈ marks a conversion by molar mass, not a printed value.

Key:
[1] = tested on: Streptococcus pneumoniae; assay: Antibacterial activity against mef(E)-positive Streptococcus pneumoniae isolate Spain 9V-3 by broth microdilution method; assay type: functional
Summary of the method: (§1)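 Broth microdilution MICs per CLSI guidelines. Agents tested were penicillin G, cefotaxime, erythromycin, clindamycin, telithromycin, tetracycline and levofloxacin. Plates were incubated at 35°C in ambient air. S. pneumoniae ATCC 49619 served as the reference strain in each run.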

[2] = tested on: Streptococcus pneumoniae; assay: Antibacterial activity against erm(B) and mef(E)-positive Streptococcus pneumoniae isolate Spain 6B by broth microdilution method; assay type: functional
Summary of the method: (§2)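 MICs by broth microdilution following CLSI guidelines, incubated at 35°C in ambient air. S. pneumoniae ATCC 49619 served as reference strain in each run. CLSI breakpoints applied. Isolates typed for mef(A)/mef(E) by PCR and by MLST.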

[3] = tested on: Streptococcus pneumoniae; assay: Antibacterial activity against mef and erm(B) positive Streptococcus pneumoniae isolates by broth microdilution method; assay type: functional; summary of the method: as §1
[4] = tested on: Streptococcus pneumoniae; assay: Antibacterial activity against erm(B) and mef(E)-positive Streptococcus pneumoniae isolate CC-6B by broth microdilution method
[5] = tested on: Streptococcus pneumoniae; assay: Antibacterial activity against mef-positive Streptococcus pneumoniae isolates assessed as resistance incidence by broth microdilution method; assay type: functional
Summary of the method: (§3)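 Clinical isolates were tested by CLSI broth microdilution against penicillin G, cefotaxime, erythromycin, clindamycin, telithromycin, tetracycline and levofloxacin, incubated at 35°C in ambient air, with ATCC 49619 as the control in each run. Isolates were classed as resistant using CLSI breakpoints.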

[6] = tested on: Streptococcus pneumoniae; assay: Antibacterial activity against mef and erm(B) positive Streptococcus pneumoniae isolates assessed as resistance incidence by broth microdilution method; assay type: functional; summary of the method: as §3
[7] = tested on: Streptococcus pneumoniae; assay: Antibacterial activity against mef-positive Streptococcus pneumoniae isolates by broth microdilution method; assay type: functional; summary of the method: as §1
[8] = tested on: Streptococcus pneumoniae; assay: Antibacterial activity against erm(B) and mef(E)-positive Streptococcus pneumoniae isolate Sweden 15A-25 by broth microdilution method; assay type: functional; summary of the method: as §2

Row | Compound | MIC [1] [µg/mL] | MIC [2] [µg/mL] | MIC50 [3] [µg/mL] | MIC90 [3] [µg/mL] | MIC [4] [µg/mL] | Activity [5] [%] | Activity [6] [%] | MIC50 [7] [µg/mL] | MIC90 [7] [µg/mL] | MIC [8] [µg/mL]
1 | CC1(C)S[C@@H]2[C@H](NC(=O)Cc3ccccc3)C(=O)N2[C@H]1C(=O)O [PENICILLIN G] | 0.12 (≈ 0.359 µM) | 4 (≈ 12 µM) | 1 (≈ 2.99 µM) | 4 (≈ 12 µM) | 0.12 (≈ 0.359 µM) | 35.5 | 46.7 | 0.03 (≈ 0.0897 µM) | 1 (≈ 2.99 µM) | 0.12 (≈ 0.359 µM)
2 | C[C@H]1COc2c(N3CCN(C)CC3)c(F)cc3c(=O)c(C(=O)O)cn1c23.C[C@H]1COc2c(N3CCN(C)CC3)c(F)cc3c(=O)c(C(=O)O)cn1c23.O [LEVOFLOXACIN] | – | – | 1 | 1 | – | – | – | 1 | 1 | –
3 | CC[C@H]1OC(=O)[C@H](C)[C@@H](O[C@H]2C[C@@](C)(OC)[C@@H](O)[C@H](C)O2)[C@H](C)[C@@H](O[C@@H]2O[C@H](C)C[C@H](N(C)C)[C@H]2O)[C@](C)(O)C[C@@H](C)C(=O)[C@H](C)[C@@H](O)[C@]1(C)O [ERYTHROMYCIN] | 0.5 (≈ 0.681 µM) | ≥ 64 | 64 (≈ 87.2 µM) | > 64 | 32 (≈ 43.6 µM) | – | – | 4 (≈ 5.45 µM) | 16 (≈ 21.8 µM) | ≥ 64
4 | CO/N=C(\C(=O)N[C@@H]1C(=O)N2C(C(=O)O)=C(COC(C)=O)CS[C@H]12)c1csc(N)n1 [CEFOTAXIME] | 0.06 (≈ 0.132 µM) | 1 (≈ 2.2 µM) | 0.5 (≈ 1.1 µM) | 2 (≈ 4.39 µM) | 0.12 (≈ 0.263 µM) | 17.7 | 4.4 | 0.01 (≈ 0.022 µM) | 0.25 (≈ 0.549 µM) | 0.06 (≈ 0.132 µM)
5 | CCC[C@@H]1C[C@@H](C(=O)N[C@@H]([C@H]2O[C@H](SC)[C@H](O)[C@@H](O)[C@H]2O)[C@H](C)Cl)N(C)C1 [CLINDAMYCIN] | 0.03 (≈ 0.0706 µM) | ≥ 64 | 64 (≈ 151 µM) | > 64 | 32 (≈ 75.3 µM) | 0 | 62.2 | 0.03 (≈ 0.0706 µM) | 0.25 (≈ 0.588 µM) | ≥ 64
6 | CN(C)[C@@H]1C(O)=C(C(N)=O)C(=O)[C@@]2(O)C(O)=C3C(=O)c4c(O)cccc4[C@@](C)(O)[C@H]3C[C@@H]12 [TETRACYCLINE] | 0.5 (≈ 1.13 µM) | ≥ 64 | 16 (≈ 36 µM) | > 32 | 4 (≈ 9 µM) | 13.3 | 55.5 | 1 (≈ 2.25 µM) | 4 (≈ 9 µM) | ≥ 64
7 | CC[C@H]1OC(=O)[C@H](C)C(=O)[C@H](C)[C@@H](O[C@@H]2O[C@H](C)C[C@H](N(C)C)[C@H]2O)[C@](C)(OC)C[C@@H](C)C(=O)[C@H](C)[C@H]2N(CCCCn3cnc(-c4cccnc4)c3)C(=O)O[C@]12C [TELITHROMYCIN] | 0.05 (≈ 0.0616 µM) | 0.08 (≈ 0.0985 µM) | 0.06 (≈ 0.0739 µM) | 0.25 (≈ 0.308 µM) | < 0.01 | – | – | 0.12 (≈ 0.148 µM) | 0.5 (≈ 0.616 µM) | 0.008 (≈ 0.00985 µM)
